Measurements from ChEMBL document CHEMBL5058577, “EUbOPEN Chemogenomics Library 2 (Multiplex)” (2022).

Test system: Fibroblast
Experiment: Multiplex assay against human fibroblast
Type: toxicity, cell-based
Method in brief: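 Compound was added to live cells that had been stained at seeding with Hoechst33342, BioTracker Green Microtubule Cytoskeleton Dye, MitoTracker Red and Annexin V Alexa Fluor 680, and imaging followed on a CQ1 microscope at 37°C and 5% CO2. CellPathfinder machine-learning gating divided cells into Hoechst high-intensity objects or normal cells, normal cells into healthy, pyknosed or fragmented nuclei, and pyknosed cells into mitotic or apoptotic. Tubulin, mitochondrial-mass and membrane-permeability phenotypes are per cents of healthy-nucleus cells.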

[1] = 12 h, 1 µM, compound concentration 1 uM, replicate 1
[2] = 12 h, 1 µM, compound concentration 1 uM, replicate 2
[3] = 12 h, 10 µM, compound concentration 10 uM, replicate 1
[4] = 12 h, 10 µM, compound concentration 10 uM, replicate 2
[5] = 24 h, 1 µM, compound concentration 1 uM, replicate 1
[6] = 24 h, 1 µM, compound concentration 1 uM, replicate 2
[7] = 24 h, 10 µM, compound concentration 10 uM, replicate 1
[8] = 24 h, 10 µM, compound concentration 10 uM, replicate 2
[9] = 48 h, 1 µM, compound concentration 1 uM, replicate 1
[10] = 48 h, 1 µM, compound concentration 1 uM, replicate 2
[11] = 48 h, 10 µM, compound concentration 10 uM, replicate 1
[12] = 48 h, 10 µM, compound concentration 10 uM, replicate 2

CN1CCC(C(=O)c2cccc(NC(=O)c3c(F)cc(F)cc3F)n2)CC1
Population Apoptotic (%) [1]: 28% | Population Fragmented Nuclei (%) [1]: 16% | Population Healthy Nuclei (%) [1]: 64% | Population Hoechst High Intensity Objects (%) [1]: 3% | Population Membrane Permeable-Phenotype (%) [1]: 1% | Population Mitochondria Different-Phenotype (%) [1]: 4% | Population Mitotic Cells (%) [1]: 71% | Population Normal (%) [1]: 96% | Population Pyknosed Nuclei (%) [1]: 18% | Population Tubulin-Different-Phenotype (%) [1]: 28% | Total Cell Count [1]: 153 | Population Apoptotic (%) [2]: 40% | Population Fragmented Nuclei (%) [2]: 28% | Population Healthy Nuclei (%) [2]: 53% | Population Hoechst High Intensity Objects (%) [2]: 2% | Population Membrane Permeable-Phenotype (%) [2]: 5% | Population Mitochondria Different-Phenotype (%) [2]: 10% | Population Mitotic Cells (%) [2]: 60% | Population Normal (%) [2]: 97% | Population Tubulin-Different-Phenotype (%) [2]: 43% | Total Cell Count [2]: 142 | Population Apoptotic (%) [3]: 32% | Population Fragmented Nuclei (%) [3]: 12% | Population Healthy Nuclei (%) [3]: 74% | Population Hoechst High Intensity Objects (%) [3]: 4% | Population Membrane Permeable-Phenotype (%) [3]: 1% | Population Mitochondria Different-Phenotype (%) [3]: 7% | Population Mitotic Cells (%) [3]: 67% | Population Normal (%) [3]: 95% | Population Pyknosed Nuclei (%) [3]: 13% | Population Tubulin-Different-Phenotype (%) [3]: 42% | Total Cell Count [3]: 266 | Population Apoptotic (%) [4]: 36% | Population Fragmented Nuclei (%) [4]: 23% | Population Healthy Nuclei (%) [4]: 54% | Population Membrane Permeable-Phenotype (%) [4]: 6% | Population Mitochondria Different-Phenotype (%) [4]: 6% | Population Mitotic Cells (%) [4]: 63% | Population Pyknosed Nuclei (%) [4]: 22% | Population Tubulin-Different-Phenotype (%) [4]: 63% | Total Cell Count [4]: 142 | Population Apoptotic (%) [5]: 45% | Population Fragmented Nuclei (%) [5]: 12% | Population Healthy Nuclei (%) [5]: 74% | Population Hoechst High Intensity Objects (%) [5]: 1% | Population Membrane Permeable-Phenotype (%) [5]: 0% | Population Mitochondria Different-Phenotype (%) [5]: 2% | Population Mitotic Cells (%) [5]: 55% | Population Normal (%) [5]: 98% | Population Pyknosed Nuclei (%) [5]: 12% | Population Tubulin-Different-Phenotype (%) [5]: 21% | Total Cell Count [5]: 156 | Population Apoptotic (%) [6]: 40% | Population Fragmented Nuclei (%) [6]: 34% | Population Healthy Nuclei (%) [6]: 43% | Population Membrane Permeable-Phenotype (%) [6]: 6% | Population Mitochondria Different-Phenotype (%) [6]: 10% | Population Mitotic Cells (%) [6]: 59% | Population Pyknosed Nuclei (%) [6]: 21% | Population Tubulin-Different-Phenotype (%) [6]: 45% | Total Cell Count [6]: 148 | Population Apoptotic (%) [7]: 54% | Population Fragmented Nuclei (%) [7]: 13% | Population Healthy Nuclei (%) [7]: 71% | Population Hoechst High Intensity Objects (%) [7]: 3% | Population Membrane Permeable-Phenotype (%) [7]: 0% | Population Mitochondria Different-Phenotype (%) [7]: 6% | Population Mitotic Cells (%) [7]: 45% | Population Normal (%) [7]: 96% | Population Pyknosed Nuclei (%) [7]: 14% | Population Tubulin-Different-Phenotype (%) [7]: 37% | Total Cell Count [7]: 258 | Population Apoptotic (%) [8]: 37% | Population Fragmented Nuclei (%) [8]: 30% | Population Healthy Nuclei (%) [8]: 50% | Population Hoechst High Intensity Objects (%) [8]: 2% | Population Membrane Permeable-Phenotype (%) [8]: 5% | Population Mitochondria Different-Phenotype (%) [8]: 8% | Population Mitotic Cells (%) [8]: 62% | Population Normal (%) [8]: 97% | Population Pyknosed Nuclei (%) [8]: 19% | Population Tubulin-Different-Phenotype (%) [8]: 65% | Total Cell Count [8]: 153 | Population Apoptotic (%) [9]: 71% | Population Fragmented Nuclei (%) [9]: 16% | Population Healthy Nuclei (%) [9]: 74% | Population Hoechst High Intensity Objects (%) [9]: 3% | Population Membrane Permeable-Phenotype (%) [9]: 0% | Population Mitochondria Different-Phenotype (%) [9]: 1% | Population Mitotic Cells (%) [9]: 28% | Population Normal (%) [9]: 96% | Population Pyknosed Nuclei (%) [9]: 8% | Population Tubulin-Different-Phenotype (%) [9]: 25% | Total Cell Count [9]: 164 | Population Apoptotic (%) [10]: 56% | Population Fragmented Nuclei (%) [10]: 42% | Population Healthy Nuclei (%) [10]: 46% | Population Hoechst High Intensity Objects (%) [10]: 2% | Population Membrane Permeable-Phenotype (%) [10]: 5% | Population Mitochondria Different-Phenotype (%) [10]: 5% | Population Mitotic Cells (%) [10]: 43% | Population Normal (%) [10]: 97% | Population Pyknosed Nuclei (%) [10]: 10% | Population Tubulin-Different-Phenotype (%) [10]: 67% | Total Cell Count [10]: 156 | Population Apoptotic (%) [11]: 71% | Population Fragmented Nuclei (%) [11]: 17% | Population Healthy Nuclei (%) [11]: 71% | Population Hoechst High Intensity Objects (%) [11]: 5% | Population Membrane Permeable-Phenotype (%) [11]: 0% | Population Mitochondria Different-Phenotype (%) [11]: 7% | Population Mitotic Cells (%) [11]: 28% | Population Normal (%) [11]: 94% | Population Pyknosed Nuclei (%) [11]: 10% | Population Tubulin-Different-Phenotype (%) [11]: 40% | Total Cell Count [11]: 272 | Population Apoptotic (%) [12]: 54% | Population Fragmented Nuclei (%) [12]: 36% | Population Healthy Nuclei (%) [12]: 55% | Population Hoechst High Intensity Objects (%) [12]: 3% | Population Membrane Permeable-Phenotype (%) [12]: 3% | Population Mitochondria Different-Phenotype (%) [12]: 3% | Population Mitotic Cells (%) [12]: 45% | Population Normal (%) [12]: 96% | Population Pyknosed Nuclei (%) [12]: 7% | Population Tubulin-Different-Phenotype (%) [12]: 69% | Total Cell Count [12]: 152
